According to ChEMBL document CHEMBL4699573, “Design, Synthesis, and Pharmacological Evaluation of Analogues Derived from the PLEV Tetrapeptide as Protein-Protein Interaction Modulators of Voltage-Gated Sodium Channel 1.6” (J Med Chem, 2020):
Calls of active or inactive are those of the source. No cut-off for these calls is given here. Residues, ends and D or L forms follow the SMILES beside them. *: point of attachment. Adamantane1carbonyl = O=C(C12CC3CC(CC(C3)C1)C2)*; Fmoc = O=C(OCC1c2ccccc2-c2ccccc21)*; Benzoyl(4-F) = O=C(c1ccc(F)cc1)*; Piperazinyl(4-Me) = CN1CCN(*)CC1; Decanoyl = CCCCCCCCCC(=O)*; Cbz = O=C(OCc1ccccc1)*; NHcHex = C1CCC(N*)CC1; NHBn = c1ccc(CN*)cc1; Bz = O=C(c1ccccc1)*; X2 = C1O[C@@H]1CO*; OtBu = CC(C)(C)O*; OAll = C=CCO*; OPr = CCCO*

Assays:
HEK293 [1] = test: Modulation of recombinant human FGF141b (1 to 252 residues)-recombinant human Nav1.6 C-terminal tail (1763 to 1976 residues) protein-protein interaction expressed in HEK293 cells assessed as relative luminescence value at 50 uM measured at 2 mins interval for 20 mins by split-luciferase complementation assay relative to control; type: cell-based; details: time min 2-20
In short: (§1)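 Double-stable HEK293 line expressing CLuc-FGF14 and CD4-Nav1.6-C-tail-NLuc, kept on G418 and puromycin. Cells seeded for 24 h, then given compound for 1 h in serum-free, phenol red-free DMEM/F12 with a final 0.5% DMSO: 50 μM for screening, 0.25–100 μM over eight concentrations for dose-response; n = 4. D-luciferin added and read every 2 min for 20 min at 37 °C. Peak luminescence expressed as percent of per-plate DMSO mean (n = 32). IC50 from four-parameter nonlinear fit. At least 3 experiments.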

HEK293 [2] = test: Inhibition of full-length Photinus pyralis luciferase transfected in HEK293 cells at 25 uM incubated for 1 hrs by split-luciferase complementation assay; type: cell-based
In short: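 HEK293 cells transfected with full-length Photinus pyralis luciferase, then treated 1 h with 25 μM compound (n = 4) or 0.5% DMSO (n = 32). Luminescence read after D-luciferin addition, as in the LCA, normalized to per-plate DMSO controls. One-way ANOVA with Dunnett's test.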

HEK293 [3] = test: Cytotoxicity against HEK293 cells assessed as reduction in cell viability measured after 18 hrs by celltiter-blue assay; details: human, hek293, 18 h
[4] = Modulation of recombinant human FGF141b (1 to 252 residues)-recombinant human Nav1.6 C-terminal tail (1763 to 1976 residues) protein-protein interaction expressed in HEK293 cells measured at 2 mins interval for 20 mins by split-luciferase complementation assay; type: cell-based; in short: as §1
HEK293 [5] = test: Modulation of recombinant human FGF141b (1 to 252 residues)-recombinant human Nav1.6 C-terminal tail (1763 to 1976 residues) protein-protein interaction expressed in HEK293 cells measured at 2 mins interval for 20 mins by split-luciferase complementation assay relative to control; type: cell-based; details: filed as modulator, time min 2-20; in short: as §1
[6] = target: T1, Sodium channel protein type 8 subunit alpha (Homo sapiens, UniProt Q9UQD0); test: Binding affinity to human recombinant Nav1.6 C-terminal domain expressed in Escherichia coli BL21 assessed as dissociation constant by SPR analysis
In short: (§2)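 Biacore T100 runs with FGF14 (17,896 RU) or Nav1.6 C-tail (6,800 RU) amine-coupled on CM5 at pH 5.5. Compounds at 0.195–200 μM in PBS, 0.005% Tween-20, 2% DMSO; 50 μL/min at 25 °C. 120 s association, 150 s dissociation, DMSO calibration, blank subtraction. Rates from a Langmuir 1:1 fit; KD averages the kinetic and steady-state values. At least duplicate experiments.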
Target sequence in this assay (Q9UQD0 whole entry, the tested form may be a part): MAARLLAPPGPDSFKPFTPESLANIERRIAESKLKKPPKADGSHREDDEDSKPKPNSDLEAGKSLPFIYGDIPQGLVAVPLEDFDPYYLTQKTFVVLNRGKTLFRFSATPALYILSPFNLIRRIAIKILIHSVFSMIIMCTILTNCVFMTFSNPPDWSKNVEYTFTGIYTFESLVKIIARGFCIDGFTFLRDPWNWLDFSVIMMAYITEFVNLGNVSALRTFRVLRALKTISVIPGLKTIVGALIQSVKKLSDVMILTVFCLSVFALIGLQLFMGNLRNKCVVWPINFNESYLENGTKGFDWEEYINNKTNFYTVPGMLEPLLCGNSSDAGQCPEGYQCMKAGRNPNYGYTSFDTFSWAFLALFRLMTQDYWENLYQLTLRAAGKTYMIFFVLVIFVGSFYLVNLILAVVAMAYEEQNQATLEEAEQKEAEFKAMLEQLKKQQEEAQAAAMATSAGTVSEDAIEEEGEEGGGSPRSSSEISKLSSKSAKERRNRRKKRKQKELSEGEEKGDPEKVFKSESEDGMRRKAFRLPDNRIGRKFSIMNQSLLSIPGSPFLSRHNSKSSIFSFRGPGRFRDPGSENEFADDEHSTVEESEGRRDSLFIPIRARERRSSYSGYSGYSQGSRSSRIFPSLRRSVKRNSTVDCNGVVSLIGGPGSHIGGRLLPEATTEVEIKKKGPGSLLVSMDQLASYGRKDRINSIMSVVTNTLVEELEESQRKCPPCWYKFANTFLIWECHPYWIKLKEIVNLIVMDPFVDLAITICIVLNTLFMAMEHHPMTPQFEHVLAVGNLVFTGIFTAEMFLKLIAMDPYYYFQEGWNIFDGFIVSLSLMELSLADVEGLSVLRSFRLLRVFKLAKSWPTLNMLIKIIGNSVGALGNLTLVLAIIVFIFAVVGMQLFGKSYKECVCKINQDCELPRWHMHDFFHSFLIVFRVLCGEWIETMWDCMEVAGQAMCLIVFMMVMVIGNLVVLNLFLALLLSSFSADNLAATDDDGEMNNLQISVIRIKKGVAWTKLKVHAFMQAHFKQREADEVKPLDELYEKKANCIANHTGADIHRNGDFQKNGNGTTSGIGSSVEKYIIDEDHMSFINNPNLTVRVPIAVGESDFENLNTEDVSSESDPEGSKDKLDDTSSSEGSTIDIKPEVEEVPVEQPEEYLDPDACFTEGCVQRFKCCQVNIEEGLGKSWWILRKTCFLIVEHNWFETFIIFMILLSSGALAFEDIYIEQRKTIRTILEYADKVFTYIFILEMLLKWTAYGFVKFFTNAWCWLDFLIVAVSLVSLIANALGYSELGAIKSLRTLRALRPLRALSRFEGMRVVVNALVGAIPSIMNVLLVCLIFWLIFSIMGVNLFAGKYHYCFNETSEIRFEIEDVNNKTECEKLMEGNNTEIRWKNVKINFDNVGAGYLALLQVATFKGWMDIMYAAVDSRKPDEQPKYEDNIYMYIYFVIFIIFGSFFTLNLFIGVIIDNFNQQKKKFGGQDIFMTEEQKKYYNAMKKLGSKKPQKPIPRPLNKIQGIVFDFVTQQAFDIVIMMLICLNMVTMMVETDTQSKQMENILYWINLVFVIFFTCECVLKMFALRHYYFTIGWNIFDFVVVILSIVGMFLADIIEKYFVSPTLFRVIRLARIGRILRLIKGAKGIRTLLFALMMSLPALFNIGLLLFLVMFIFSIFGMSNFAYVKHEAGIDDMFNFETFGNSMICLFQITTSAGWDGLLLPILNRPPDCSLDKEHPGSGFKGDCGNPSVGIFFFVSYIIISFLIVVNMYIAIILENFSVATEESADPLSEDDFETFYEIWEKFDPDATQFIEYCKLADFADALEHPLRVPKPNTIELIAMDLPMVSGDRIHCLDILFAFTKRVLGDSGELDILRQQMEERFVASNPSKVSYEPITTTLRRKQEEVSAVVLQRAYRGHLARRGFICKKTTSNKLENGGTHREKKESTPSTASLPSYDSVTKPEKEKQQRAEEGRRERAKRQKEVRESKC

[7] = target: T2, Fibroblast growth factor 14 (Homo sapiens) (UniProt Q92915); test: Binding affinity to human recombinant FGF14 expressed in Escherichia coli BL21 assessed as association rate constant by SPR analysis; details: filed as modulator; in short: as §2
T2 sequence (whole entry): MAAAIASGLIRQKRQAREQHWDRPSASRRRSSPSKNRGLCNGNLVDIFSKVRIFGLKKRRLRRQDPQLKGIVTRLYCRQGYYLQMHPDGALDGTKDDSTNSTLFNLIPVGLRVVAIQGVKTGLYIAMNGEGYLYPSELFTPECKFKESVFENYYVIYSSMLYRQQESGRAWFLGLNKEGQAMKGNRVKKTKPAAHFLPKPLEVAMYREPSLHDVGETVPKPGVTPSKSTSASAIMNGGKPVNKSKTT

[8] = target: T1, Sodium channel protein type 8 subunit alpha; test: Binding affinity to human recombinant Nav1.6 C-terminal domain expressed in Escherichia coli BL21 assessed as association rate constant by SPR analysis; details: filed as modulator; in short: as §2
Target sequence in this assay (Q9UQD0 whole entry, looked up, the tested form may be a part): as the sequence (Q9UQD0 whole entry, the tested form may be a part) above

[9] = target: T2, Fibroblast growth factor 14 (Homo sapiens); test: Binding affinity to human recombinant FGF14 expressed in Escherichia coli BL21 assessed as dissociation rate constant by SPR analysis; details: filed as modulator; in short: as §2
[10] = target: T1, Sodium channel protein type 8 subunit alpha; test: Binding affinity to human recombinant Nav1.6 C-terminal domain expressed in Escherichia coli BL21 assessed as dissociation rate constant by SPR analysis; details: filed as modulator; in short: as §2
Target sequence in this assay (Q9UQD0 whole entry, looked up, the tested form may be a part): as the sequence (Q9UQD0 whole entry, the tested form may be a part) above

[11] = target: T3, Fibroblast growth factor 14 (Homo sapiens, UniProt Q92915); test: Binding affinity to human recombinant FGF14 expressed in Escherichia coli BL21 assessed as dissociation constant by SPR analysis; in short: as §2
T3 sequence (Q92915 whole entry): T2 sequence (whole entry)

[12] = target: T2, Fibroblast growth factor 14 (Homo sapiens); test: Binding affinity to human recombinant FGF14 expressed in Escherichia coli BL21 assessed as assessed as induction of protein denaturation by measuring change in melting temperature at 50 uM by fluorescent dye based thermal shift assay; details: filed as modulator
[13] = target: T1, Sodium channel protein type 8 subunit alpha; test: Binding affinity to human recombinant Nav1.6 C-terminal domain expressed in Escherichia coli BL21 assessed as assessed as induction of protein denaturation by measuring change in melting temperature at 10 uM by fluorescent dye based thermal shift assay; details: filed as modulator, dose 50.0 µM
Target sequence in this assay (Q9UQD0 whole entry, looked up, the tested form may be a part): as the sequence (Q9UQD0 whole entry, the tested form may be a part) above

SMILES | Activity (HEK293 [1]) [%] | inhibition (HEK293 [2]) | Activity (HEK293 [3]) | IC50 [4] [µM] | Efficacy (HEK293 [5]) [%] | further results
CC(C)C[C@H](NC(=O)[C@@H]1CCCN1C(=O)OCc1ccccc1)C(=O)N[C@@H](CCC(=O)OC(C)(C)C)C(=O)N[C@H](C(=O)N1CCN(C)CC1)C(C)C (Cbz-PLE(OtBu)V-{Piperazinyl(4-Me)}) | 54.2 | – | – | – | – | –
CC(C)C[C@H](NC(=O)[C@@H]1CCCN1C(=O)c1ccc(F)cc1)C(=O)N[C@@H](CCC(=O)OC(C)(C)C)C(=O)N[C@H](C(N)=O)C(C)C ({Benzoyl(4-F)}-PLE(OtBu)V-NH2) | – | inactive | Non-Toxic | – | – | –
CC(C)C[C@H](NC(=O)[C@@H]1CCCN1C(=O)C12CC3CC(CC(C3)C1)C2)C(=O)N[C@@H](CCC(=O)OC(C)(C)C)C(=O)N[C@H](C(N)=O)C(C)C (Adamantane1carbonyl-PLE(OtBu)V-NH2) | 68.7 | inactive | Non-Toxic | 49 | 82.1 | –
COC(=O)[C@@H](NC(=O)[C@H](CCC(=O)OC(C)(C)C)NC(=O)[C@H](CC(C)C)NC(=O)[C@@H]1CCCN1C(=O)OCC1c2ccccc2-c2ccccc21)C(C)C (Fmoc-PLE(OtBu)V-OMe) | 76.9 | – | – | – | – | –
COC(=O)[C@@H](NC(=O)[C@H](CCC(=O)OC(C)(C)C)NC(=O)[C@H](CC(C)C)NC(=O)[C@@H]1CCCN1C(C)=O)C(C)C (Ac-PLE(OtBu)V-OMe) | 95 | – | – | – | – | –
CC(C)C[C@H](NC(=O)[C@@H]1CCCN1C(=O)OCc1ccccc1)C(=O)N[C@@H](CCC(=O)OC(C)(C)C)C(=O)N[C@H](C(=O)NCc1ccccc1)C(C)C (Cbz-PLE(OtBu)V-NHBn) | 134 | inactive | Non-Toxic | – | – | –
CCCOC(=O)[C@@H](NC(=O)[C@H](CCC(=O)OC(C)(C)C)NC(=O)[C@H](CC(C)C)NC(=O)[C@@H]1CCCN1C(=O)C12CC3CC(CC(C3)C1)C2)C(C)C (Adamantane1carbonyl-PLE(OtBu)V-OPr) | – | – | – | 22.5 | 83.3 | Kd [6]: 90.1 µM; K [7]: 2.89 10^2/M/s; K [8]: 3.4 10^2/M/s; K [9]: 2.04 10^-2/s; K [10]: 4.92 10^-2/s; Kd [11]: 11.4 µM
CCCCCCCCCC(=O)N1CCC[C@H]1C(=O)N[C@@H](CC(C)C)C(=O)N[C@@H](CCC(=O)OC(C)(C)C)C(=O)N[C@H](C(N)=O)C(C)C (Decanoyl-PLE(OtBu)V-NH2) | 114 | – | – | – | – | –
C=CCOC(=O)[C@@H](NC(=O)[C@H](CCC(=O)OC(C)(C)C)NC(=O)[C@H](CC(C)C)NC(=O)[C@@H]1CCCN1C(=O)OCc1ccccc1)C(C)C (Cbz-PLE(OtBu)V-OAll) | – | inactive | Non-Toxic | 15.4 | 90.7 | Kd [6]: > 200 µM; K [8]: 2.57 10^5/M/s; Activity (HEK293 [1]; filed as modulator): 11.9%; ΔTm [12]: 0.67 °C; K [10]: 4.49 10^-3/s; ΔTm [13]: -0.87 °C
CC(C)C[C@H](NC(=O)[C@@H]1CCCN1)C(=O)N[C@@H](CCC(=O)OC(C)(C)C)C(=O)N[C@H](C(N)=O)C(C)C (H-PLE(OtBu)V-NH2) | 114 | – | – | – | – | –
CC(C)C[C@H](NC(=O)[C@@H]1CCCN1C(=O)C12CC3CC(CC(C3)C1)C2)C(=O)N[C@@H](CCC(=O)OC(C)(C)C)C(=O)N[C@H](C(=O)OC[C@@H]1CO1)C(C)C (Adamantane1carbonyl-PLE(OtBu)V-X2) | – | inactive | Non-Toxic | 25.1 | 91.4 | Activity (HEK293 [1]; filed as modulator): 13.1%
CC(C)C[C@H](NC(=O)[C@@H]1CCCN1C(=O)c1ccccc1)C(=O)N[C@@H](CCC(=O)OC(C)(C)C)C(=O)N[C@H](C(N)=O)C(C)C (Bz-PLE(OtBu)V-NH2) | 105 | – | – | – | – | –
CC(C)C[C@H](NC(=O)[C@@H]1CCCN1C(=O)OCc1ccccc1)C(=O)N[C@@H](CCC(=O)OC(C)(C)C)C(=O)N[C@H](C(=O)NC1CCCCC1)C(C)C (Cbz-PLE(OtBu)V-NHcHex) | 117 | – | – | – | – | –
